Each block holds one compound with its values, some of them ahead of it.
Experiments:
[1] = target: T1, C-C chemokine receptor type 4 (Homo sapiens, UniProt P51679); assay: Antagonist activity at human CCR4 expressed in rat chem-5 cells assessed as inhibition of CCL22-induced calcium flux measured at 2.5 secs time interval for 45 secs by fluorescence assay; format: functional, cell-based
T1 sequence (P51679 whole entry): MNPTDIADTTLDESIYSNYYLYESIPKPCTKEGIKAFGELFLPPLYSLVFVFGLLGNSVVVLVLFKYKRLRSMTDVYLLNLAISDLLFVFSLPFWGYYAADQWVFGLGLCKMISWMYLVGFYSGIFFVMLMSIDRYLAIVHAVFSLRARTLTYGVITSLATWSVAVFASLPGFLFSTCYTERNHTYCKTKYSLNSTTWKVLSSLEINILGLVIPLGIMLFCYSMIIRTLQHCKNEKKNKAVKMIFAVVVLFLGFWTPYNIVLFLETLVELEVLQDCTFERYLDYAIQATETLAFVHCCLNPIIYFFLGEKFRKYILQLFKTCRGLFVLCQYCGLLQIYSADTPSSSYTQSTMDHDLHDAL
Procedure, shortened: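 Calcium flux functional readout of CCR4 antagonism, run without serum; IC50 reported.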

[2] = Bioavailability in rat; format: ADME, organism-based; conditions: in vivo
[3] = Hepatic clearance in rat at 0.5 mg/kg, iv; format: ADME, organism-based; conditions: in vivo
[4] = AUCinfinity in rat at 0.5 mg/kg, iv; format: ADME, organism-based; parameters: dose 0.5 mg/kg, route intravenous, time infinity; conditions: in vivo
[5] = Stability in human hepatocytes assessed as compound remaining incubated for 60 mins under shaking condition by LC-MS/MS analysis; format: ADME, cell-based, Hepatocyte; conditions: read-out: Stability
Procedure, shortened: (§1)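 Human and rat hepatocytes exposed to compound; percent parent remaining reported.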

[6] = Stability in rat hepatocytes assessed as compound remaining incubated for 60 mins under shaking condition by LC-MS/MS analysis; format: ADME, cell-based, Hepatocyte; conditions: read-out: Stability; procedure, shortened: as §1
Cytochrome P450 1A2 = target: T2, Cytochrome P450 1A2 (Homo sapiens, UniProt P05177); assay: Inhibition of CYP1A2 (unknown origin); format: ADME
T2 sequence (P05177 whole entry): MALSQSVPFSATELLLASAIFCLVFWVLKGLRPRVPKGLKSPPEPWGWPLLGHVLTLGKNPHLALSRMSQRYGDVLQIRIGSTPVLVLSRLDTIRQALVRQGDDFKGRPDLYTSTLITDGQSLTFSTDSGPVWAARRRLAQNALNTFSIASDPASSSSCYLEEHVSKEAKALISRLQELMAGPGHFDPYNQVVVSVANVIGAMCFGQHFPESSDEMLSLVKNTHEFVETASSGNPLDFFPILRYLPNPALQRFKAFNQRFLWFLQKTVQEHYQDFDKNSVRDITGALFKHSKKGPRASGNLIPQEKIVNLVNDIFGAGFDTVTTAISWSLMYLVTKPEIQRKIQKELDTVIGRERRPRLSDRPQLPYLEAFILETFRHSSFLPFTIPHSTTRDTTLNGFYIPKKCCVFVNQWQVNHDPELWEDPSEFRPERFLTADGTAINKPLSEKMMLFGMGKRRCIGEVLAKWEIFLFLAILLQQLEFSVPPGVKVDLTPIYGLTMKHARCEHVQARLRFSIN
Procedure, shortened: (§2)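 CYP inhibition tested against 1A2, 2C9, 2C19, 2D6 and 3A4; IC50 in μM.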

Cytochrome P450 3A4 = Cytochrome P450 3A4 (Homo sapiens, UniProt P08684); assay: Inhibition of CYP3A4 (unknown origin); format: ADME; procedure, shortened: as §2
[7] = Volume of distribution at steady state in rat at 0.5 mg/kg, iv or 2 mg/kg, po; format: ADME, organism-based; conditions: in vivo, read-out: Vdss
[8] = AUC(0 to infinity) in rat at 2 mg/kg, po; format: ADME, organism-based; parameters: dose 2 mg/kg, route oral, time infinity; conditions: in vivo
Cytochrome P450 2C9 = Cytochrome P450 2C9 (Homo sapiens, UniProt P11712); assay: Inhibition of CYP2C9 (unknown origin); format: ADME; procedure, shortened: as §2
Cytochrome P450 2C19 = Cytochrome P450 2C19 (Homo sapiens, UniProt P33261); assay: Inhibition of CYP2C19 (unknown origin); format: ADME; procedure, shortened: as §2
Cytochrome P450 2D6 = Cytochrome P450 2D6 (Homo sapiens, UniProt P10635); assay: Inhibition of CYP2D6 (unknown origin); format: ADME; procedure, shortened: as §2
[9] = Oral bioavailability in rat at 2 mg/kg, po; format: ADME, organism-based; conditions: in vivo
[10] = Hepatic clearance in rat at 0.5 mg/kg, iv or 2 mg/kg, po; format: ADME, organism-based; conditions: in vivo
[11] = Terminal half-life in rat at 0.5 mg/kg, iv or 2 mg/kg, po; format: ADME, organism-based; conditions: in vivo, read-out: beta t1/2 (converted)

Sequence of Cytochrome P450 2C9 (P11712 whole entry): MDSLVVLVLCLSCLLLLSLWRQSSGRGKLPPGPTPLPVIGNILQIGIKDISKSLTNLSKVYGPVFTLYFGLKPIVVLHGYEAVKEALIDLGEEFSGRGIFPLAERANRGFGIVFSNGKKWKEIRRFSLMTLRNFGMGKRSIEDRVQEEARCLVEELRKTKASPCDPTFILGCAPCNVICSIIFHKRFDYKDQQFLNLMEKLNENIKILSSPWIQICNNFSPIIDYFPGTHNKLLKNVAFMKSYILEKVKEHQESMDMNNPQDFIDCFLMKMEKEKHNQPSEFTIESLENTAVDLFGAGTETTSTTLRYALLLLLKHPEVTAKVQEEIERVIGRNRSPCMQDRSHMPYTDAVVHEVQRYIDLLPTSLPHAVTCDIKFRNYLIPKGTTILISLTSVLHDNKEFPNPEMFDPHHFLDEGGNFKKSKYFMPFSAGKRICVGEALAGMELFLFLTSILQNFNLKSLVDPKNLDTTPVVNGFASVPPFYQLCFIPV
Sequence of Cytochrome P450 2D6 (P10635 whole entry): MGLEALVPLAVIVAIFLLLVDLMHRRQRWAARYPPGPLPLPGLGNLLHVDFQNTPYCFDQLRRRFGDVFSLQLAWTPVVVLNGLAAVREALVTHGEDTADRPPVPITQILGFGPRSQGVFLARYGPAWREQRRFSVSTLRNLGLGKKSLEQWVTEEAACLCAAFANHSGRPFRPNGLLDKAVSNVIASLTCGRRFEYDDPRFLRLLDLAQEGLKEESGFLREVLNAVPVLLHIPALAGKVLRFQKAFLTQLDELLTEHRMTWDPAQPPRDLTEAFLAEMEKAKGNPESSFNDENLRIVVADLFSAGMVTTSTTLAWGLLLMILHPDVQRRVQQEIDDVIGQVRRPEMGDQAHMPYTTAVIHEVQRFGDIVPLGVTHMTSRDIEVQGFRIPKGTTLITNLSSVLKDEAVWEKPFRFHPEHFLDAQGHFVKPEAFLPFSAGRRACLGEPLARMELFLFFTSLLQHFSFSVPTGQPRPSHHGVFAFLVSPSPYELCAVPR
Sequence of Cytochrome P450 3A4 (P08684 whole entry): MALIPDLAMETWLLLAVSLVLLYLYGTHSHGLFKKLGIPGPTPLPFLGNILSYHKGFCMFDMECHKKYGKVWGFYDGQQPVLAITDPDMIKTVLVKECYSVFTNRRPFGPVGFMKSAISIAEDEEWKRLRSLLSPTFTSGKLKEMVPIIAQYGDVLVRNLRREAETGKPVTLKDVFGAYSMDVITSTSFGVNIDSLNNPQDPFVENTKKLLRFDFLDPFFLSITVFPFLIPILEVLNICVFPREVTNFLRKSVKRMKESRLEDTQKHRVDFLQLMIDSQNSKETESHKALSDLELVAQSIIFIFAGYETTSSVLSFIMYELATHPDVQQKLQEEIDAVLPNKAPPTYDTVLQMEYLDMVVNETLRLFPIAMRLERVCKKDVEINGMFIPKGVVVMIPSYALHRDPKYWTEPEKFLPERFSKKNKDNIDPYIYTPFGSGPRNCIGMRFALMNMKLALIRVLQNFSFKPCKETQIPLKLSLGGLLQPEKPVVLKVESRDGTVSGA
Sequence of Cytochrome P450 2C19 (P33261 whole entry): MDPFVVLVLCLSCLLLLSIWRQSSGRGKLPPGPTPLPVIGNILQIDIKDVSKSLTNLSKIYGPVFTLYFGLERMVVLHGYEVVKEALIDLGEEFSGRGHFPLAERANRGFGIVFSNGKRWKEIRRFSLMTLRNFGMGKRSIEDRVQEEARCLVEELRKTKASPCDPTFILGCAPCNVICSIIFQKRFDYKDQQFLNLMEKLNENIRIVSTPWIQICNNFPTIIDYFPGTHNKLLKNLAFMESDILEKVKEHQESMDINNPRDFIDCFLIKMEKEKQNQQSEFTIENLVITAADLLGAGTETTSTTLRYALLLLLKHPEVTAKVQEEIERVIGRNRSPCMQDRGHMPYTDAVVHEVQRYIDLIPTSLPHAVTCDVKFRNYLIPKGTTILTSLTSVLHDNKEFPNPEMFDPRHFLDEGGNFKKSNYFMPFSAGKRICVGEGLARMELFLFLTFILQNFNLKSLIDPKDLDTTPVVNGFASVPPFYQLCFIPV

SMILES: CC(c1ccc(Cl)cc1Cl)n1ncc2ncc(C3=CCN(C(=O)[C@H]4CCCCN4)CC3)nc21 (stereo not given in full)
IC50 [1]: 275 nM
bioavailability [2]: 25%

SMILES: Cc1nn(C(C)c2ccc(Cl)cc2Cl)c2nc(N3CCC(N4CCCCC4)C(C)C3)cnc12 (stereo not given)
IC50 [1]: 126 nM
CLH [3]: 38.3 mL/min/kg
AUC(0-inf) [4]: 217 ng·h/mL

SMILES: Cc1nn([C@H](C)c2ccc(Cl)cc2Cl)c2nc(N3CC[C@H](N4CCCC4)[C@H](C)C3)cnc12
IC50 [1]: 69 nM

SMILES: C[C@@H]1CC(c2cnc3c(C#N)nn([C@H](C)c4ccc(Cl)cc4Cl)c3n2)=CC[C@@H]1N1CCC[C@H]1C(F)(F)F
IC50 [1]: > 5000 nM

SMILES: C[C@@H](Nc1cncc(C2=CCN(C(=O)[C@H]3CCCCN3)CC2)n1)c1ccc(Cl)cc1Cl
IC50 [1]: 54 nM
bioavailability [2]: 7%

SMILES: CC(c1ccc(Cl)cc1Cl)n1ncc2ncc(N3CCC(N4CCCCC4)CC3)nc21 (stereo not given)
IC50 [1]: 2580 nM

SMILES: Cc1nn([C@H](C)c2ccc(Cl)cc2Cl)c2nc(N3CC[C@H](N4CCC[C@H]4C(N)=O)[C@H](C)C3)cnc12
IC50 [1]: 170 nM

SMILES: Cc1nn([C@H](C)c2ccc(Cl)cc2Cl)c2nc(N3CC[C@H](N4CCC[C@H]4CCS(C)(=O)=O)[C@H](C)C3)cnc12
IC50 [1]: 104 nM

SMILES: Cc1nn([C@H](C)c2ccc(Cl)cc2Cl)c2nc(N3CC[C@H](N4CCC[C@H]4CCC(N)=O)[C@H](C)C3)cnc12
IC50 [1]: 37 nM

Second part, the compound after the results:

remaining at 1 h [5]: 100%
IC50 [1]: 229 nM
remaining at 1 h [6]: 100%
SMILES: C[C@@H]1CC(c2cnc3c(C#N)nn([C@H](C)c4ccc(Cl)cc4Cl)c3n2)=CC[C@@H]1N1CCC[C@H]1CN

IC50 (Cytochrome P450 1A2): > 10000 nM
remaining at 1 h [5]: 74%
IC50 (Cytochrome P450 3A4): > 10000 nM
IC50 [1]: 27 nM
Vd [7]: 13.4 L/kg
AUC(0-inf) [8]: 23.2 ng·h/mL
IC50 (Cytochrome P450 2C9): > 10000 nM
IC50 (Cytochrome P450 2C19): > 10000 nM
IC50 (Cytochrome P450 2D6): > 10000 nM
bioavailability [9]: 7%
CLH [10]: 114.6 mL/min/kg
half-life [11]: 2.1 h
remaining at 1 h [6]: 19%
SMILES: C[C@@H]1CN(c2cnc3c(C#N)nn([C@H](C)c4ccc(Cl)cc4Cl)c3n2)CC[C@@H]1N1CCC[C@H]1CO

IC50 [1]: 238 nM
CLH [3]: 121.7 mL/min/kg
AUC(0-inf) [4]: 68 ng·h/mL
SMILES: CC1CN(c2cnc3cnn(C(C)c4ccc(Cl)cc4Cl)c3n2)CCC1N1CCCCC1 (stereo not given)

remaining at 1 h [5]: 99%
IC50 [1]: 36 nM
remaining at 1 h [6]: 35%
SMILES: Cc1nn([C@H](C)c2ccc(Cl)cc2Cl)c2nc(C3=CC[C@H](N4CCC[C@H]4CO)[C@H](C)C3)cnc12
